# According to ChEMBL document CHEMBL1125592, “Calcium channel blocking and positive inotropic activities of ethyl 5-cyano-1,4-dihydro-6-methyl-2-[(phenylsulfonyl)methyl]-4-aryl-3- pyridine-carboxylate and analogues. Synthesis and structure-activity relationships” (J Med Chem, 1991):
# Active and inactive are the calls of the source. The calls are words filed in the database; no cut-off is given here.
# Legend:
# [1] = organism: Oryctolagus cuniculus; assay: Vasoconstrictor effect at a concentration of 10e-4 M in presence of partially depolarized isolated rings from rabbits.; format: functional
# [2] = organism: Oryctolagus cuniculus; assay: Vasorelaxant effect at a concentration of 10e-5 M on rabbit aortic rings previously contracted with 50 mM KCl.; format: functional, Aorta; parameters: unit not given here
# Outline: (§1)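 Rabbit aortic rings precontracted with 50 mM KCl or 1.0 μM norepinephrine, then exposed to increasing concentrations of test agent. Relaxation recorded at each concentration.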
# [3] = organism: Oryctolagus cuniculus; assay: Vasorelaxant effect at a concentration of 10e-4 M on rabbit aortic rings previously contracted with 1.0 uM Norepinephrine.; format: functional, Aorta; parameters: unit not given here; outline: as §1
# [4] = organism: Oryctolagus cuniculus; assay: Vasorelaxant effect at a concentration of 10e-9 M on rabbit aortic rings previously contracted with 1.0 uM Norepinephrine.; format: functional, Aorta; outline: as §1
# [5] = organism: Oryctolagus cuniculus; assay: Vasorelaxant effect at a concentration of 10e-4 M on rabbit aortic rings previously contracted with 50 mM KCl.; format: functional, Aorta; parameters: unit not given here; outline: as §1
# [6] = organism: Oryctolagus cuniculus; assay: Vasoconstrictor effect at a concentration of 10e-6 M in presence of partially depolarized isolated rings from rabbits.; format: functional
# [7] = organism: Oryctolagus cuniculus; assay: Vasorelaxant effect at a concentration of 10e-9 M on rabbit aortic rings previously contracted with 50 mM KCl.; format: functional, Aorta; outline: as §1
# [8] = organism: Oryctolagus cuniculus; assay: Vasorelaxant effect at a concentration of 10e-8 M on rabbit aortic rings previously contracted with 1.0 uM Norepinephrine.; format: functional, Aorta; outline: as §1
# [9] = organism: Oryctolagus cuniculus; assay: Vasoconstrictor effect at a concentration of 10e-8 M in presence of nondepolarized isolated rings from rabbits.; format: functional
# [10] = organism: Oryctolagus cuniculus; assay: Vasorelaxant effect at a concentration of 10e-8 M on rabbit aortic rings previously contracted with 50 mM KCl.; format: functional, Aorta; outline: as §1
# [11] = organism: Oryctolagus cuniculus; assay: Vasorelaxant effect at a concentration of 10e-7 M on rabbit aortic rings previously contracted with 1.0 uM Norepinephrine.; format: functional, Aorta; parameters: unit not given here; outline: as §1
# [12] = organism: Oryctolagus cuniculus; assay: Vasoconstrictor effect at a concentration of 10e-7 M in presence of nondepolarized isolated rings from rabbits.; format: functional
# [13] = organism: Rattus norvegicus; assay: Compound was tested for its effect on ventricular contractility in isolated rat hearts.; format: functional, Cardiac ventricle
# Outline: (§2)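 Coronary vasodilation and ventricular contractility measured in isolated Langendorff-perfused rat hearts. EC25 (concentration raising the parameter by 25%) given as mean ± SEM of four to six hearts.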
# [14] = organism: Rattus norvegicus; assay: Cardiovascular activity in isolated rat heart, concentration producing 25% increase in CF (cardiac flow).; format: functional
# Outline: (§3)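 Isolated Langendorff-perfused rat heart. Coronary flow (CF), LV +dP/dtmax and heart rate recorded during exposure to test agent. Value is the concentration giving a 25% rise in CF or in LV +dP/dtmax, mean ± SE. At least two hearts per compound.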
# [15] = organism: Oryctolagus cuniculus; assay: Vasorelaxant effect at a concentration of 10e-6 M on rabbit aortic rings previously contracted with 50 mM KCl.; format: functional, Aorta; parameters: unit not given here; outline: as §1
# [16] = organism: Oryctolagus cuniculus; assay: Vasoconstrictor effect at a concentration of 10e-9 M in presence of partially depolarized isolated rings from rabbits.; format: functional
# [17] = organism: Oryctolagus cuniculus; assay: Vasoconstrictor effect at a concentration of 10e-8 M in presence of partially depolarized isolated rings from rabbits.; format: functional
# [18] = organism: Oryctolagus cuniculus; assay: Vasorelaxant effect at a concentration of 10e-5 M on rabbit aortic rings previously contracted with 1.0 uM Norepinephrine.; format: functional, Aorta; parameters: unit not given here; outline: as §1
# [19] = organism: Oryctolagus cuniculus; assay: Vasoconstrictor effect at a concentration of 10e-5 M in presence of nondepolarized isolated rings from rabbits.; format: functional
# [20] = organism: Oryctolagus cuniculus; assay: Vasorelaxant effect at a concentration of 10e-6 M on rabbit aortic rings previously contracted with 1.0 uM Norepinephrine.; format: functional, Aorta; parameters: unit not given here; outline: as §1
# [21] = organism: Oryctolagus cuniculus; assay: Vasoconstrictor effect at a concentration of 10e-4 M in presence of nondepolarized isolated rings from rabbits.; format: functional
# [22] = organism: Rattus norvegicus; assay: Cardiovascular activity in isolated rat heart, concentration producing 25% increase in LV + dP/dtmax.; format: functional; outline: as §3
# [23] = organism: Oryctolagus cuniculus; assay: Vasoconstrictor effect at a concentration of 10e-9 M in presence of nondepolarized isolated rings from rabbits.; format: functional
# [24] = organism: Oryctolagus cuniculus; assay: Vasorelaxant effect at a concentration of 10e-7 M on rabbit aortic rings previously contracted with 50 mM KCl.; format: functional, Aorta; parameters: unit not given here; outline: as §1
# [25] = biological target: Voltage-gated L-type calcium channel (Rattus norvegicus, UniProt P22002+Q02485+P27732); assay: Affinity to bind dihydropyridine receptor (DHP receptor) by inhibiting the radioligand [3H]nitrendipine; format: protein assay
# Outline: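 [3H]nitrendipine displacement, rat brain cortical membranes. Each compound first screened at 1000 nM; if inhibition exceeded 40%, a four- to seven-point curve with unlabeled compound was run. IC50 generally mean of two experiments, each in triplicate. ">1000 nM" means under 40% inhibition of control binding at 1000 nM.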
# [26] = organism: Rattus norvegicus; assay: Compound was tested for its effect on coronary vasodilator in isolated rat hearts.; format: functional; outline: as §2
# [27] = organism: Oryctolagus cuniculus; assay: Vasoconstrictor effect at a concentration of 10e-5 M in presence of partially depolarized isolated rings from rabbits.; format: functional
# [28] = organism: Oryctolagus cuniculus; assay: Vasoconstrictor effect at a concentration of 10e-7 M in presence of partially depolarized isolated rings from rabbits.; format: functional
# [29] = organism: Oryctolagus cuniculus; assay: Vasorelaxant effect at a concentration of 10e-10 M on rabbit aortic rings previously contracted with 1.0 uM Norepinephrine.; format: functional, Aorta
# Outline: (§4)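 They were then exposed to increasing concentrations of the test agent, and relaxation of the precontraction was recorded as calcium channel blocking activity.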
# [30] = organism: Oryctolagus cuniculus; assay: Vasorelaxant effect at a concentration of 10e-10 M on rabbit aortic rings previously contracted with 50 mM KCl.; format: functional, Aorta; outline: as §4
# [31] = organism: Oryctolagus cuniculus; assay: Vasoconstrictor effect at a concentration of 3 x 10e-9 M using partially depolarized isolated rings from rabbit.; format: functional
# [32] = organism: Oryctolagus cuniculus; assay: Vasoconstrictor effect at a concentration of 3 x 10e-9 M using nondepolarized isolated rings from rabbit.; format: functional
# [33] = organism: Oryctolagus cuniculus; assay: Vasoconstrictor effect at a concentration of 10e-7 M using partially depolarized isolated rings from rabbit.; format: functional
# [34] = organism: Oryctolagus cuniculus; assay: Vasoconstrictor effect at a concentration of 10e-5 M using partially depolarized isolated rings from rabbit.; format: functional
# [35] = organism: Oryctolagus cuniculus; assay: Vasoconstrictor effect at a concentration of 10e-7 M using nondepolarized isolated rings from rabbit.; format: functional
# [36] = organism: Oryctolagus cuniculus; assay: Vasoconstrictor effect at a concentration of 10e-9 M using nondepolarized isolated rings from rabbit.; format: functional
# [37] = organism: Oryctolagus cuniculus; assay: Vasoconstrictor effect at a concentration of 3 x 10e-8 M using nondepolarized isolated rings from rabbit.; format: functional
# [38] = organism: Oryctolagus cuniculus; assay: Vasoconstrictor effect at a concentration of 10e-8 M using partially depolarized isolated rings from rabbit.; format: functional
# [39] = organism: Oryctolagus cuniculus; assay: Vasoconstrictor effect at a concentration of 10e-6 M using nondepolarized isolated rings from rabbit.; format: functional
# [40] = organism: Oryctolagus cuniculus; assay: Vasoconstrictor effect at a concentration of 10e-6 M using partially depolarized isolated rings from rabbit.; format: functional
# [41] = organism: Oryctolagus cuniculus; assay: Vasoconstrictor effect at a concentration of 10e-9 M using partially depolarized isolated rings from rabbit.; format: functional
# [42] = organism: Oryctolagus cuniculus; assay: Vasoconstrictor effect at a concentration of 10e-5 M using nondepolarized isolated rings from rabbit.; format: functional
# [43] = organism: Oryctolagus cuniculus; assay: Vasoconstrictor effect at a concentration of 10e-8 M using nondepolarized isolated rings from rabbit.; format: functional
# [44] = organism: Oryctolagus cuniculus; assay: Vasoconstrictor effect at a concentration of 3 x 10e-8 M using partially depolarized isolated rings from rabbit.; format: functional
# [45] = organism: Rattus norvegicus; assay: Compound was tested for the cardiovascular activity in isolated rat heart. Value represents the concentration producing 25% increase in CF (cardiac flow); NA indicates not active; format: functional; outline: as §3
# [46] = organism: Rattus norvegicus; assay: Compound was tested for its effect on ventricular cantractility in isolated rat hearts.; format: functional, Cardiac ventricle; outline: as §2
compound,measurement,setting,value
CCOC(=O)C1=C(CS(=O)(=O)c2ccncc2)NC(C)=C(C#N)C1c1ccccc1C(F)(F)F (stereo in doubt; 54),Vasoconstriction effect,[1],0
same,Vasorelaxant effect,[2],53.8
same,Vasorelaxant effect,[3],4.2
same,Vasorelaxant effect,[4],-0.9
same,Vasorelaxant effect,[5],88.9
same,Vasoconstriction effect,[6],2.4
same,Vasorelaxant effect,[7],-4.8
same,Vasorelaxant effect,[8],-1.4
same,Vasoconstriction effect,[9],0
same,Vasorelaxant effect,[10],-8.6
same,Vasorelaxant effect,[11],-1.8
same,Vasoconstriction effect,[12],0
same,EC25,[13],0.535 µM
same,EC25,[14],0.29 µM
same,Vasorelaxant effect,[15],6.2
same,Vasoconstriction effect,[16],3.3
same,Vasoconstriction effect,[17],4.5
same,Vasorelaxant effect,[18],0.7
same,Vasoconstriction effect,[19],0
same,Vasorelaxant effect,[20],-2.3
same,Vasoconstriction effect,[21],0
same,EC25,[22],0.47 µM
same,Vasoconstriction effect,[23],0
same,Vasorelaxant effect,[24],-9.1
same,IC50,[25],0.271 µM
same,EC25,[26],0.284 µM
same,Vasoconstriction effect,[27],0
same,Vasoconstriction effect,[28],5
COC(=O)C1=C(C)NC(C)=C(C(=O)OC)C1c1ccccc1[N+](=O)[O-] [NIFEDIPINE],Vasorelaxant effect,[2],92.6
same,Vasorelaxant effect,[4],-1.2
same,Vasorelaxant effect,[29],-1
same,Vasorelaxant effect,[7],-1.7
same,Vasorelaxant effect,[8],-1.1
same,Vasorelaxant effect,[10],24.7
same,Vasorelaxant effect,[11],1
same,Vasorelaxant effect,[15],89.4
same,Vasorelaxant effect,[18],6.1
same,Vasorelaxant effect,[20],3.5
same,Vasorelaxant effect,[30],-3.1
same,Vasorelaxant effect,[24],65.8
NC[C@H](O)c1ccc(O)c(O)c1 [NOREPINEPHRINE],Vasoconstriction effect,[31],18.2
same,Vasoconstriction effect,[32],0
same,Vasoconstriction effect,[33],84.4
same,Vasoconstriction effect,[34],137.2
same,Vasoconstriction effect,[35],80.2
same,Vasoconstriction effect,[36],0
same,Vasoconstriction effect,[37],49.1
same,Vasoconstriction effect,[38],46.2
same,Vasoconstriction effect,[39],112.6
same,Vasoconstriction effect,[40],106.3
same,Vasoconstriction effect,[41],7.8
same,Vasoconstriction effect,[42],151.3
same,Vasoconstriction effect,[43],22.2
same,Vasoconstriction effect,[44],63.4
COC(=O)C1=C(C)NC(C)=C([N+](=O)[O-])C1c1ccccc1C(F)(F)F (stereo unspecified),Vasoconstriction effect,[31],10.2
same,Vasoconstriction effect,[32],0
same,Vasoconstriction effect,[33],82.1
same,Vasoconstriction effect,[35],10
same,Vasoconstriction effect,[36],0
same,Vasoconstriction effect,[37],1.5
same,Vasoconstriction effect,[38],32.4
same,Vasoconstriction effect,[39],15.9
same,Vasoconstriction effect,[40],93.2
same,Vasoconstriction effect,[41],3.2
same,Vasoconstriction effect,[43],0
same,Vasoconstriction effect,[44],59.2
CCO/C(O)=C1\C(CS(=O)(=O)c2ccccc2)=NC(C)=C(C#N)C1c1ccccc1 (stereo unspecified),Vasorelaxant effect,[2],26
same,Vasorelaxant effect,[3],6
same,EC25,[45],inactive
same,Vasorelaxant effect,[5],54
same,Vasorelaxant effect,[11],0
same,Vasorelaxant effect,[15],1
same,Vasorelaxant effect,[18],0
same,Vasorelaxant effect,[20],1
same,EC25,[22],0.96 µM
same,Vasorelaxant effect,[24],4
same,IC50,[25],0.48 µM
CCO/C(O)=C1\C(CS(=O)(=O)c2ccccc2)=NC(C)=C(C#N)C1c1ccccc1C(F)(F)F (stereo unspecified),Vasorelaxant effect,[2],67
same,Vasorelaxant effect,[3],23
same,Vasorelaxant effect,[5],80
same,Vasorelaxant effect,[11],5
same,EC25,[14],0.07 µM
same,Vasorelaxant effect,[15],24
same,Vasorelaxant effect,[18],13
same,Vasorelaxant effect,[20],7
same,EC25,[22],0.11 µM
same,Vasorelaxant effect,[24],4
same,IC50,[25],0.12 µM
CCOC(=O)C1=C(CS(=O)(=O)c2ccncc2)NC(C)=C(C#N)C1c1ccccc1C(F)(F)F (stereo in doubt; 54A),EC25,[46],0.701 µM
same,IC50,[25],0.152 µM
same,EC25,[26],0.128 µM
CCOC(=O)C1=C(CS(=O)(=O)c2ccncc2)NC(C)=C(C#N)C1c1ccccc1C(F)(F)F (stereo in doubt; 54B),EC25,[46],0.888 µM
same,EC25,[26],1.622 µM
CCO/C(O)=C1\C(CS(=O)(=O)c2ccc(N)cc2)=NC(C)=C(C#N)C1c1ccccc1C(F)(F)F (stereo unspecified),Vasorelaxant effect,[2],38
same,Vasorelaxant effect,[3],5
same,Vasorelaxant effect,[5],69
same,Vasorelaxant effect,[11],2
same,EC25,[14],0.94 µM
same,Vasorelaxant effect,[15],5
same,Vasorelaxant effect,[18],2
same,Vasorelaxant effect,[20],2
same,EC25,[22],0.84 µM
same,Vasorelaxant effect,[24],2
same,IC50,[25],1 µM
NITROPRUSSIDE,Vasorelaxant effect,[2]; Aorta,40.4
same,Vasorelaxant effect,[3]; Aorta,55.8
same,Vasorelaxant effect,[4]; Aorta,-0.003
same,Vasorelaxant effect,[5]; Aorta,52.1
same,Vasorelaxant effect,[7]; Aorta,-5.9
same,Vasorelaxant effect,[8]; Aorta,0.7
same,Vasorelaxant effect,[10]; Aorta,-4.8
same,Vasorelaxant effect,[11]; Aorta,7
same,Vasorelaxant effect,[15]; Aorta,22
same,Vasorelaxant effect,[18]; Aorta,39.8
same,Vasorelaxant effect,[20]; Aorta,22.8
same,Vasorelaxant effect,[24]; Aorta,5.6
